As usually defined, the IC50 is the concentration at which inhibition is half-maximal. A high value points to weaker potency in that assay.

Molecules are shown by their SMILES. Values after ≈ are worked out from the molar mass of the structure shown.

From ChEMBL document CHEMBL1159330, “New diarylheptanoids and diarylheptanoid glucosides from the rhizomes of Tacca chantrieri and their cytotoxic activity” (J Nat Prod, 2002) come the findings set out here.

Experiment [1] is described as follows: Cytotoxicity against HGF by MTT assay. Type of experiment: cell-based. The settings on record: Homo sapiens. The method in brief: (§1)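 HSC-2 grown in DMEM with 10% heat-inactivated FBS. HGF taken from a healthy person's gingival biopsy, explant-cultured, used at passages 5-7. Cells trypsinized, seeded at 6 × 10³ per well, grown 24 h. Washed with PBS, then compound for 24 h. Washed, 0.2 mg/mL MTT in DMEM/10% FBS for 4 h. Lysed in DMSO, A540 measured.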
On the technique in general: Formazan colour is commonly taken as a measure of viable cells.

The test system of experiment [2] is HL-60. The experiment in a line: Cytotoxicity against human HL60 cells after 72 hrs by MTT assay. Type of experiment: functional, cell-based. The conditions noted are these: HL-60, 72 h. The method in brief: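 HL-60 cells kept in RPMI 1640 with 10% heat-inactivated FBS, penicillin and streptomycin, 5% CO₂, 37 °C. Seeded at 4 × 10⁴ cells/mL, 196 µL per well, pre-incubated 24 h. Sample added in EtOH-H₂O (1:1) to final 0.1-10 µg/mL, solvent-only controls. Exposure 72 h. Triplicate. IC₅₀ = 50% drop in viable cells.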

Experiment [3] concerns HSC-2. The experiment in a line: Cytotoxicity against human HSC2 cells by MTT assay. The format is functional, cell-based. In outline: as §1

As for `OC[C@H]1O[C@@H](O[C@H](CCc2ccc(O)cc2)C[C@H](O)CCc2ccc(O)cc2)[C@H](O)[C@@H](O)[C@@H]1O`, the IC50 in experiment [1] was 213 µg/mL (≈ 445 µM); in experiment [2], > 10 µg/mL; in experiment [3] it was 157 µg/mL (≈ 328 µM).

As to `COc1ccc(CC[C@@H](O)C[C@H](O)CCc2ccc(OC)cc2)cc1`, the values for the IC50 in experiment [1], in experiment [2] and in experiment [3] were 173 µg/mL (≈ 502 µM), 6.4 µg/mL (≈ 18.6 µM) and 23 µg/mL (≈ 66.8 µM), respectively.

On to `Oc1ccc(CC[C@@H](O)C[C@H](O)CCc2ccc(O)cc2)cc1` [(+)-HANNOKINOL], for which the results for the IC50 in experiment [1], in experiment [2] and in experiment [3] were 177 µg/mL (≈ 559 µM), > 10 µg/mL and 231 µg/mL (≈ 730 µM), respectively.

As for `Oc1ccc(CC[C@@H](O)C[C@H](O)CCc2ccc(O)c(O)c2)cc1`, the values for the IC50 in experiment [1], in experiment [2] and in experiment [3] were 162 µg/mL (≈ 487 µM), 2.1 µg/mL (≈ 6.32 µM) and 54 µg/mL (≈ 162 µM), respectively.

As to `COc1cc(CC[C@@H](O)C[C@H](O)CCc2ccc(O)c(O)c2)ccc1O`, in experiment [2], the IC50 amounted to 4.1 µg/mL (≈ 11.3 µM).

With `COc1ccc(CC[C@@H](O)C[C@H](O)CCc2ccc(OC)c(OC)c2)cc1`, the half-maximal inhibitory concentration (IC50) in experiment [1] is 176 µg/mL (≈ 470 µM); in experiment [2] it was 5.5 µg/mL (≈ 14.7 µM); in experiment [3], 3.9 µg/mL (≈ 10.4 µM).

Take `OC[C@H]1O[C@@H](O[C@H](CCc2ccc(O)cc2)C[C@H](O)CCc2ccc(O)c(O)c2)[C@H](O)[C@@H](O)[C@@H]1O`: the IC50 in experiment [1] was > 250 µg/mL; in experiment [2], 5.5 µg/mL (≈ 11.1 µM); in experiment [3], 155 µg/mL (≈ 313 µM).

With `COc1cc([C@@H]2c3cc4c(cc3[C@@H](O[C@@H]3O[C@@H]5CO[C@@H](C)O[C@H]5[C@H](O)[C@H]3O)[C@H]3COC(=O)[C@H]23)OCO4)cc(OC)c1O` [ETOPOSIDE], the IC50 in experiment [1] was > 200 µg/mL; in experiment [2], 0.2 µg/mL (≈ 0.34 µM).

As to `COc1cc(CC[C@@H](O)C[C@H](O)CCc2ccc(O)c(OC)c2)ccc1O`, the IC50 in experiment [2] is > 10 µg/mL.

On to `COc1ccc(CC[C@@H](O)C[C@H](O)CCc2ccc(OC)c(OC)c2)cc1OC`, for which the figures for the IC50 in experiment [1], in experiment [2] and in experiment [3] were 174 µg/mL (≈ 430 µM), 4.9 µg/mL (≈ 12.1 µM) and 6.6 µg/mL (≈ 16.3 µM), respectively.

Regarding `COc1cc(CC[C@@H](O)C[C@H](O)CCc2ccc(O)cc2)ccc1O`, the IC50 in experiment [2] is > 10 µg/mL.

As for `OC[C@H]1O[C@@H](O[C@H](CCc2ccc(O)c(O)c2)C[C@H](O)CCc2ccc(O)c(O)c2)[C@H](O)[C@@H](O)[C@@H]1O`, the values for the IC50 in experiment [1], in experiment [2] and in experiment [3] were 189 µg/mL (≈ 370 µM), 3 µg/mL (≈ 5.88 µM) and 92 µg/mL (≈ 180 µM), respectively.

As to `Oc1ccc(CC[C@@H](O)C[C@H](O)CCc2ccc(O)c(O)c2)cc1O`, the IC50 was > 250 µg/mL in experiment [1], 1.8 µg/mL (≈ 5.17 µM) in experiment [2] and 54 µg/mL (≈ 155 µM) in experiment [3].

For `COc1cc(CC[C@H](C[C@H](O)CCc2ccc(O)cc2)O[C@@H]2O[C@H](CO)[C@@H](O)[C@H](O)[C@H]2O)ccc1O`, the results for the IC50 in experiment [1], in experiment [2] and in experiment [3] were > 250 µg/mL, > 10 µg/mL and 160 µg/mL (≈ 315 µM), respectively.

On to `COc1cc(CC[C@H](C[C@H](O)CCc2ccc(O)c(O)c2)O[C@@H]2O[C@H](CO)[C@@H](O)[C@H](O)[C@H]2O)ccc1O`, for which the IC50 in experiment [1] is > 250 µg/mL; in experiment [2], 4.5 µg/mL (≈ 8.58 µM); in experiment [3] it was 209 µg/mL (≈ 398 µM).

On to `COc1cc(CC[C@@H](O)C[C@@H](CCc2ccc(O)c(OC)c2)O[C@@H]2O[C@H](CO)[C@@H](O)[C@H](O)[C@H]2O)ccc1O`, for which the values for the IC50 in experiment [1], in experiment [2] and in experiment [3] were > 250 µg/mL, > 10 µg/mL and 198 µg/mL (≈ 368 µM), respectively.

For the compound `OC[C@H]1O[C@@H](O[C@H](CCc2ccc(O)c(O)c2)C[C@H](O)CCc2ccc(O)cc2)[C@H](O)[C@@H](O)[C@@H]1O`, the IC50 in experiment [1] amounted to 220 µg/mL (≈ 445 µM); in experiment [2] it was 6.2 µg/mL (≈ 12.5 µM); in experiment [3] it was 158 µg/mL (≈ 319 µM).
